Measurements reported in ChEMBL document CHEMBL1126582, “Symmetry-based inhibitors of HIV protease. Structure-activity studies of acylated 2,4-diamino-1,5-diphenyl-3-hydroxypentane and 2,5-diamino-1,6-diphenylhexane-3,4-diol” (J Med Chem, 1993).
pEC50, pIC50: −log10 of the molar value. In brackets after ≈: the same amount, converted by molar mass.

Experiments:
[1] = Estimated solubility (buffer pH 7.4); format: ADME; settings: read-out: S
Method in brief: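 Solubility was estimated in pH 7.4 phosphate buffer.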

[2] = system: MT4; experiment: In vitro for cytotoxicity in MT-4 lymphocytes in the absence of HIV infection.; format: functional; settings: Homo sapiens
Method in brief: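 Uninfected MT-4 lymphocytes were cultured with compound. CC50 is the concentration at which 50% of cells remain viable.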

[3] = system: Human immunodeficiency virus 1; experiment: In vitro for inhibition of cytopathic effect of HIV-1 3B in MT-4 lymphocytes.; format: functional, organism-based
Method in brief: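 MT-4 lymphocytes were infected with HIV-1 3B at an MOI of either 0.001 or 0.032 tissue culture infective dose per cell. EC50 is the concentration preventing 50% of viral cytopathic effect, from a single triplicate assay. No effect means no activity up to 100 μM or up to the cytotoxic concentration.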

[4] = biological target: Human immunodeficiency virus type 1 protease (Human immunodeficiency virus 1, UniProt Q72874); experiment: Inhibition of purified recombinant HIV-1 protease in a fluorogenic assay
Method in brief: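 Purified recombinant HIV-1 protease, with cleavage of the fluorogenic substrate DABCYL-[…]-Pro-Ile-Val-Gln-EDANS as read-out. Value is the inhibitor concentration giving 50% inhibition of protease activity.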

Structure (SMILES) | solubility [1] [µg/mL] | CC50 [2] [µM] | pEC50 [3] | pIC50 [4]
CC(C)[C@H](NC(=O)OCc1ccncc1)C(=O)N[C@@H](Cc1ccccc1)[C@H](O)[C@H](O)[C@H](Cc1ccccc1)NC(=O)[C@H](NC(=O)OCc1ccncc1)C(C)C | 0.62 (≈ 0.806 µM) | > 100 | 6.22 | 8.64
CC(C)[C@H](NC(=O)OCc1ccccn1)C(=O)N[C@@H](Cc1ccccc1)[C@@H](O)[C@H](Cc1ccccc1)NC(=O)[C@H](NC(=O)OCc1ccccc1)C(C)C | 0.6 (≈ 0.813 µM) | > 100 | 5.66 | 8.52
CC(C)[C@H](NC(=O)OCc1ccccc1)C(=O)N[C@@H](Cc1ccccc1)[C@H](O)[C@H](O)[C@H](Cc1ccccc1)NC(=O)[C@H](NC(=O)OCc1ccccc1)C(C)C |  | > 100 | 7.15 | > 9.00
CC(C)[C@H](NC(=O)OCC1CCCCN1C)C(=O)N[C@@H](Cc1ccccc1)[C@@H](O)[C@H](Cc1ccccc1)NC(=O)[C@H](NC(=O)OCc1ccccc1)C(C)C (stereo partly drawn) | 19 (≈ 25.1 µM) |  |  | 7.20
CC(C)[C@H](NC(=O)N(C)Cc1ccccn1)C(=O)N[C@@H](Cc1ccccc1)[C@H](O)[C@@H](O)[C@H](Cc1ccccc1)NC(=O)[C@H](NC(=O)N(C)Cc1cccnc1)C(C)C | 420 (≈ 528 µM) | > 100 | 6.32 | > 9.00
CC(C)[C@H](NC(=O)/C=C/c1cccnc1)C(=O)N[C@@H](Cc1ccccc1)[C@@H](O)[C@@H](O)[C@H](Cc1ccccc1)NC(=O)[C@H](NC(=O)/C=C/c1cccnc1)C(C)C | 23 (≈ 30.2 µM) | > 100 | 5.21 | 8.28
CC(C)[C@H](NC(=O)N(C)Cc1ccccn1)C(=O)N[C@@H](Cc1ccccc1)[C@@H](O)[C@H](O)[C@H](Cc1ccccc1)NC(=O)[C@H](NC(=O)N(C)Cc1ccccn1)C(C)C | 197 (≈ 248 µM) | > 100 | 6.57 | > 9.00
CC(C)[C@H](NC(=O)N(C)Cc1nc2ccccc2[nH]1)C(=O)N[C@@H](Cc1ccccc1)[C@H](O)[C@H](O)[C@H](Cc1ccccc1)NC(=O)[C@H](NC(=O)N(C)Cc1nc2ccccc2[nH]1)C(C)C | 18 (≈ 20.6 µM) | 31 | 5.72 | > 9.00
CC(C)[C@H](NC(=O)CN1CCOCC1)C(=O)N[C@@H](Cc1ccccc1)[C@@H](O)[C@@H](O)[C@H](Cc1ccccc1)NC(=O)[C@H](NC(=O)CN1CCOCC1)C(C)C |  |  |  | 8.12
CC(C)[C@H](NC(=O)OCc1ccccn1)C(=O)N[C@@H](Cc1ccccc1)[C@@H](O)[C@@H](O)[C@H](Cc1ccccc1)NC(=O)[C@H](NC(=O)OCc1ccccn1)C(C)C | 5.4 (≈ 7.02 µM) | > 100 | 6.35 | > 9.00
CC(C)[C@H](NC(=O)OCc1ccccn1)C(=O)N[C@@H](Cc1ccccc1)[C@H](O)[C@H](O)[C@H](Cc1ccccc1)NC(=O)[C@H](NC(=O)OCc1ccccn1)C(C)C | 0.21 (≈ 0.273 µM) | > 100 | 6.64 | > 9.00
CC(C)[C@H](NC(=O)c1cc2ccccc2[nH]1)C(=O)N[C@@H](Cc1ccccc1)[C@@H](O)[C@@H](O)[C@H](Cc1ccccc1)NC(=O)[C@H](NC(=O)c1cc2ccccc2[nH]1)C(C)C |  | 49 | 7.15 | > 9.00
CC(C)[C@H](NC(=O)N(C)Cc1nc2ccccc2[nH]1)C(=O)N[C@@H](Cc1ccccc1)[C@@H](O)[C@H](O)[C@H](Cc1ccccc1)NC(=O)[C@H](NC(=O)N(C)Cc1nc2ccccc2[nH]1)C(C)C | 6.6 (≈ 7.56 µM) | 27 | 5.77 | > 9.00
CC(C)[C@H](NC(=O)N(C)Cc1ccccn1)C(=O)N[C@@H](Cc1ccccc1)[C@H](O)[C@H](O)[C@H](Cc1ccccc1)NC(=O)[C@H](NC(=O)N(C)Cc1ccccn1)C(C)C | 3.6 (≈ 4.53 µM) | > 100 | 6.77 | > 9.00
CC(C)[C@H](NC(=O)/C=C/c1ccccn1)C(=O)N[C@@H](Cc1ccccc1)[C@@H](O)[C@@H](O)[C@H](Cc1ccccc1)NC(=O)[C@H](NC(=O)/C=C/c1ccccn1)C(C)C | 6.8 (≈ 8.94 µM) | > 100 | 5.96 | > 9.00
CC(C)[C@H](NC(=O)NCc1ccccn1)C(=O)N[C@@H](Cc1ccccc1)C(O)[C@H](Cc1ccccc1)NC(=O)[C@H](NC(=O)NCc1ccccn1)C(C)C (stereo partly drawn) | 53 (≈ 71.9 µM) | > 100 | 5.21 | 8.00
CC(C)[C@H](NC(=O)N(C)Cc1ccccn1)C(=O)N[C@@H](Cc1ccccc1)[C@H](O)[C@@H](O)[C@H](Cc1ccccc1)NC(=O)[C@H](NC(=O)N(C)Cc1nccs1)C(C)C | 10.9 (≈ 13.6 µM) | > 100 | 6.66 | > 9.00
CC(C)[C@H](NC(=O)OCc1ccccc1)C(=O)N[C@@H](Cc1ccccc1)[C@@H](O)[C@@H](O)[C@H](Cc1ccccc1)NC(=O)[C@H](NC(=O)OCc1ccccc1)C(C)C | < 0.03 | > 100 | 6.96 | > 9.00
CC(C)[C@H](NC(=O)c1cc2ccccc2[nH]1)C(=O)N[C@@H](Cc1ccccc1)C(O)[C@H](Cc1ccccc1)NC(=O)[C@H](NC(=O)c1cc2ccccc2[nH]1)C(C)C (stereo partly drawn) |  | 58 | 5.05 | 8.92
CC(C)[C@H](NC(=O)OCc1cccnc1)C(=O)N[C@@H](Cc1ccccc1)[C@@H](O)[C@@H](O)[C@H](Cc1ccccc1)NC(=O)[C@H](NC(=O)OCc1cccnc1)C(C)C | 31 (≈ 40.3 µM) | > 100 | 6.36 | > 9.00
CC(C)[C@H](NC(=O)OCc1cccnc1)C(=O)N[C@@H](Cc1ccccc1)[C@@H](O)[C@H](O)[C@H](Cc1ccccc1)NC(=O)[C@H](NC(=O)OCc1cccnc1)C(C)C | 0.5 (≈ 0.65 µM) |  |  | > 9.00
CC(C)[C@H](NC(=O)N(C)CCc1ccccn1)C(=O)N[C@@H](Cc1ccccc1)[C@@H](O)[C@H](O)[C@H](Cc1ccccc1)NC(=O)[C@H](NC(=O)N(C)CCc1ccccn1)C(C)C | 66 (≈ 80.2 µM) | 61 | 5.38 | 8.28
CC(C)[C@H](NC(=O)OCc1cccnc1)C(=O)N[C@@H](Cc1ccccc1)[C@H](O)[C@H](O)[C@H](Cc1ccccc1)NC(=O)[C@H](NC(=O)OCc1cccnc1)C(C)C | 0.41 (≈ 0.533 µM) |  |  | > 9.00
CC(C)[C@H](NC(=O)OCCN1CCOCC1)C(=O)N[C@@H](Cc1ccccc1)C(O)[C@H](Cc1ccccc1)NC(=O)[C@H](NC(=O)OCCN1CCOCC1)C(C)C (stereo partly drawn) | 273 (≈ 349 µM) |  |  | 6.74
CC(C)[C@H](NC(=O)N(C)Cc1cccnc1)C(=O)N[C@@H](Cc1ccccc1)[C@@H](O)[C@@H](O)[C@H](Cc1ccccc1)NC(=O)[C@H](NC(=O)N(C)Cc1cccnc1)C(C)C | 338 (≈ 425 µM) | > 100 | 5.24 | 8.80
CC(C)[C@H](NC(=O)N(C)Cc1nc2ccccc2[nH]1)C(=O)N[C@@H](Cc1ccccc1)[C@@H](O)[C@@H](O)[C@H](Cc1ccccc1)NC(=O)[C@H](NC(=O)N(C)Cc1nc2ccccc2[nH]1)C(C)C | 12 (≈ 13.7 µM) | 55 | 5.30 | > 9.00
CC(C)[C@H](NC(=O)N(C)Cc1cccnc1)C(=O)N[C@@H](Cc1ccccc1)[C@@H](O)[C@H](O)[C@H](Cc1ccccc1)NC(=O)[C@H](NC(=O)N(C)Cc1cccnc1)C(C)C | 153 (≈ 192 µM) | > 100 | 5.77 | > 9.00
CC(C)[C@H](NC(=O)OCc1ccccc1)C(=O)N[C@@H](Cc1ccccc1)[C@@H](O)[C@H](Cc1ccccc1)NC(=O)[C@H](NC(=O)OCc1ccccc1)C(C)C | > 0.03 | > 100 |  | 
CC(C)[C@H](NC(=O)N(C)Cc1nccs1)C(=O)N[C@@H](Cc1ccccc1)[C@@H](O)[C@@H](O)[C@H](Cc1ccccc1)NC(=O)[C@H](NC(=O)N(C)Cc1nccs1)C(C)C | 137 (≈ 170 µM) | > 100 | 5.77 | 9.00
CC(C)[C@H](NC(=O)OCc1ccccc1)C(=O)N[C@@H](Cc1ccccc1)[C@@H](O)[C@H](O)[C@H](Cc1ccccc1)NC(=O)[C@H](NC(=O)OCc1ccccc1)C(C)C |  | > 100 | 7.05 | > 9.00
